Test results published in ChEMBL document CHEMBL4312006, “A novel chalcone derivative as Nrf2 activator attenuates learning and memory impairment in a scopolamine-induced mouse model” (Eur J Med Chem, 2020).
Calls of active or inactive are those of the source. No cut-off for these calls is given here.

Columns and labels:
[1] = target: T1, Nuclear factor erythroid 2-related factor 2 (Mus musculus) (UniProt Q60795); test: Activation of NRF2 in mouse BV2 cells assessed as increase in GCLM protein expression at 3 uM incubated for 6 hrs by Western blot analysis; type: cell-based
T1 sequence (whole entry): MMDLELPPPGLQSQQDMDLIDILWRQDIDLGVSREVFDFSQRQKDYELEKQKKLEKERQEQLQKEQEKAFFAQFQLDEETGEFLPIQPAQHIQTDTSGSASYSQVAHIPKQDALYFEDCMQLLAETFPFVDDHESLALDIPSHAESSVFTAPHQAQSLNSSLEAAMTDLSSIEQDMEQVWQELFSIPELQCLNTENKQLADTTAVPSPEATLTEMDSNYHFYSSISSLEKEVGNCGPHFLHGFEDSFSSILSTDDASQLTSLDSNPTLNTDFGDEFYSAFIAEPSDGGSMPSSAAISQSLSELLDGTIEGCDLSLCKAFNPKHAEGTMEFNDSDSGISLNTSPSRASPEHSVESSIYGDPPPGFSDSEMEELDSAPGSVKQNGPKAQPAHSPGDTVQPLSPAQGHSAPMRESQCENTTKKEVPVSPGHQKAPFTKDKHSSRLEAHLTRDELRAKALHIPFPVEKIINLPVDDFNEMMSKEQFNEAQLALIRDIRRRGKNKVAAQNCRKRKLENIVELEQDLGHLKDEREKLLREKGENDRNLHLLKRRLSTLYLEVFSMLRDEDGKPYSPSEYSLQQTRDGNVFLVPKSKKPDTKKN
How it was run: (§1)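 BV-2 cells washed in ice-cold PBS and lysed on ice for 40 min in RIPA buffer with protease inhibitors. Nuclear fractions prepared separately. 10 μg protein run on SDS-PAGE and blotted to PVDF. Membranes blocked in 5% skim milk/TBST and probed overnight at 4 °C for Nrf2, HO-1, GCLM or SOD1. HRP secondary with ECL detection. Band densities normalised to Lamin B1 or β-actin.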

[2] = target: T1, Nuclear factor erythroid 2-related factor 2 (Mus musculus); test: Activation of NRF2 in mouse BV2 cells assessed as increase in GCLM protein expression incubated for 12 hrs by Western blot analysis; type: cell-based; how it was run: as §1
[3] = target: T2, CYP1A2 (Homo sapiens, UniProt P05177); test: Inhibition of CYP1A2 (unknown origin) assessed as remaining activity relative to control; type: ADME
T2 sequence (P05177 whole entry): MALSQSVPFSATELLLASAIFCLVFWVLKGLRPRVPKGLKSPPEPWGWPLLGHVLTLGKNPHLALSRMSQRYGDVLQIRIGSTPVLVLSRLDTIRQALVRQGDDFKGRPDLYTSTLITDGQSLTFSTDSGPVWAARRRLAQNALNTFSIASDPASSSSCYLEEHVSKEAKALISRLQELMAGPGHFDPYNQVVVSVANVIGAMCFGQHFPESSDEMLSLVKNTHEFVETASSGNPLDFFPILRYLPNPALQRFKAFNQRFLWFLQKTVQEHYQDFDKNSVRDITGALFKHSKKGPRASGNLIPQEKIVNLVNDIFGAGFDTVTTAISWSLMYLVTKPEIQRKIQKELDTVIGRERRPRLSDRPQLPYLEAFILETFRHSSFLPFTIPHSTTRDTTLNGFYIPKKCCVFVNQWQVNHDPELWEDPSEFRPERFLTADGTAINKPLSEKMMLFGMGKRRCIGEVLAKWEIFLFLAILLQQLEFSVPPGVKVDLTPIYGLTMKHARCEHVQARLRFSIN

[4] = target: T1, Nuclear factor erythroid 2-related factor 2 (Mus musculus); test: Activation of NRF2 in mouse BV2 cells assessed as increase in HO1 protein expression incubated for 12 hrs by Western blot analysis; type: cell-based; how it was run: as §1
[5] = Stability in rat plasma assessed as compound remaining after 30 mins; type: ADME, cell-free; details: read-out: Stability
[6] = target: T1, Nuclear factor erythroid 2-related factor 2 (Mus musculus); test: Activation of NRF2 in mouse BV2 cells assessed as inhibition of LPS-stimulated iNOS expression preincubated for 3 hrs followed by LPS stimulation for 24 hrs by Western blot analysis; type: cell-based
How it was run: (§2)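 LPS-stimulated BV-2 cells pretreated with compound for 3 h. iNOS immunoblot (1:500) on 10 μg RIPA lysate protein, detected by ECL. Densities normalised to β-actin or Lamin B1 and compared with LPS-treated control.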

[7] = system: Mus musculus; test: Cognition enhancing effect in C57BL/6 mouse model of scopolamine-induced amnesia assessed as increase in […] percentage at 30 mg/kg, po administered for 5 days and measured on day 5 after 30 mins of scopolamine stimulation by Y-maze test; type: functional, organism-based
How it was run: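 Male C57BL/6N mice given 30 mg/kg/day compound in saline by gavage for 5 days. Scopolamine 2 mg/kg in saline given i.p. 30 min before testing on the last day. Mice handled daily for 7 days beforehand. Free exploration of a three-arm Y-maze for 10 min, with entries scored manually (all four paws). Alternation = consecutive entries into three different arms.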

[8] = target: T1, Nuclear factor erythroid 2-related factor 2 (Mus musculus); test: Activation of NRF2 in mouse BV2 cells assessed as increase in total NRF2 level at 0.1 to 10 uM incubated for 6 hrs by Western blot analysis; type: cell-based; how it was run: as §1
[9] = target: CYP2C19 (Homo sapiens, UniProt P33261); test: Inhibition of CYP2C19 (unknown origin) assessed as remaining activity relative to control; type: ADME
CYP2C19, sequence (P33261 whole entry): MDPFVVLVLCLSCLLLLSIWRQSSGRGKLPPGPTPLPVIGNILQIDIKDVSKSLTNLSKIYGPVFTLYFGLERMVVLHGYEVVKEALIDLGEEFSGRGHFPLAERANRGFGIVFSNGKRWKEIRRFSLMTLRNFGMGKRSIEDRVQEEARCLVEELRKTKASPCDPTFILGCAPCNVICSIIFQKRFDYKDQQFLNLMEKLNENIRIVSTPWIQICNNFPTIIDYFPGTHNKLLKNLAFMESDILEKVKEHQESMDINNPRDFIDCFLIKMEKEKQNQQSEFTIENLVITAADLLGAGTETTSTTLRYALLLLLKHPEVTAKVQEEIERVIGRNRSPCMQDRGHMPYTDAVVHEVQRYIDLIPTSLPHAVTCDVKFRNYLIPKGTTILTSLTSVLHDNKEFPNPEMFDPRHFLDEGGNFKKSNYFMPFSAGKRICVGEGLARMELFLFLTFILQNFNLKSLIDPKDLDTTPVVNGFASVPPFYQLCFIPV

[10] = system: BV-2; test: Cytotoxicity against mouse BV2 cells assessed as reduction in cell viability upto 10 uM incubated for 24 hrs by WST assay; type: cell-based; details: bv-2, 24 h
How it was run: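 BV-2 cells incubated with compound concentrations up to 10 µM for 24 h at 37 °C. Ez-Cytox WST reagent added for 1 h and formazan absorbance read at 450 nm.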

[11] = target: T1, Nuclear factor erythroid 2-related factor 2 (Mus musculus); test: Activation of NRF2 in mouse BV2 cells assessed as inhibition of LPS-stimulated iNOS expression at 10 uM preincubated for 3 hrs followed by LPS stimulation for 24 hrs by Western blot analysis relative to control; type: cell-based; design: scale not given: the % may be the effect or the level left; how it was run: as §2
[12] = target: CYP3A4 (Homo sapiens, UniProt P08684); test: Inhibition of CYP3A4 (unknown origin) assessed as remaining activity relative to control; type: ADME
CYP3A4, sequence (P08684 whole entry): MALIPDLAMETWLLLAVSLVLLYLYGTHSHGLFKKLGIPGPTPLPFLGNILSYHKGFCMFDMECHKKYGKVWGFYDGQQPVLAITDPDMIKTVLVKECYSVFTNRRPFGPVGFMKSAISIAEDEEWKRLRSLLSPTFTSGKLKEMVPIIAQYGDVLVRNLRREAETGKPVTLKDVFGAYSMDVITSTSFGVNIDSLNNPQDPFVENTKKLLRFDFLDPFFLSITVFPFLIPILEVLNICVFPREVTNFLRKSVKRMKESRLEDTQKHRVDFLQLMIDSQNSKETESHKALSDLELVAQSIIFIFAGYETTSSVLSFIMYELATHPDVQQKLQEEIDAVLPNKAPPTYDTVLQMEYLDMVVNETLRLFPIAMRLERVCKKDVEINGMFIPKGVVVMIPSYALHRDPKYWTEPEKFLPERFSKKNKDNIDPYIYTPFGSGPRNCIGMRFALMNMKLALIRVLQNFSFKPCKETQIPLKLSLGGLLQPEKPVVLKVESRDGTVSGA

[13] = target: T1, Nuclear factor erythroid 2-related factor 2 (Mus musculus); test: Activation of NRF2 in mouse BV2 cells assessed reduction of LPS-stimulated TNF-alpha level preincubated for 3 hrs followed by LPS stimulation for 24 hrs by ELISA; type: cell-based
How it was run: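 BV-2 cells pre-incubated with a range of compound concentrations for 3 h, then stimulated with 0.2 μg/mL LPS for 24 h. TNF-α or IL-6 in the culture medium quantified by sandwich ELISA kits. Compared with LPS-treated control by one-way ANOVA with Dunnett's test.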

[14] = Lipophilicity, log P of the compound; type: physicochemical; details: octanol/water
[15] = species: Homo sapiens; test: Inhibition of H2O2-stimulated ROS production in […] BV2 cells at 10 uM preincubated for 24 hrs followed by H2O2 stimulation for 20 mins by DCFH-DA dye based assay; type: functional, cell-based
How it was run: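 BV-2 microglial cells pretreated with 10 μM compound for 24 h, then exposed to a series of H2O2 concentrations for 20 min. Intracellular ROS measured by DCFH-DA fluorescence. One-way ANOVA with Tukey's test.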

[16] = target: T1, Nuclear factor erythroid 2-related factor 2 (Mus musculus); test: Activation of NRF2 in mouse BV2 cells assessed as upregulation of HO1 at 20 uM by ELISA relative to control; type: cell-based

For `CN1CCN(C(=O)COc2ccc(C(=O)/C=C/c3ccccc3C(F)(F)F)cc2)CC1.Cl`, the Activity [1] was “Active”, the Activity [2] was “Dose-dependent effect” and the activity [3] was 98.5%. For the same compound, the Activity [4] was “Dose-dependent effect”, the remaining at 0.5 h [5] was 99.3% and the Activity [6] was “Dose-dependent effect”. For the same compound, the Activity [7] was “Active”, the Activity [8] was “Active” and the activity [9] was 79.3%. For the same compound, the activity [10] was “Non-Toxic”, the Activity [11] was 100% and the activity [12] was over 100%. The Activity [13] was “Dose-dependent effect”, the logP [14] was 3.22 and the inhibition [15] was “Active”. For the same compound, the Activity [16] was 589%.
